Assay outcomes deposited in PubChem by several laboratories.
In the library only some 2% were active in any assay of this set; here they are far more common.
TROY NFkB inh = inhibitors of TROY-driven NF-kB signaling, primary screen, Q293 LMP1-TROYcd cells, NF-kB luciferase, uHTS. Q293 LMP1-TROYcd NF-kB luciferase reporter, 4 h. hit rate 0.98% among 360,000. inhibition, % at 10 µM. AID 1347056, 2019;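 active = compounds whose plate-normalised and pattern-corrected inhibition of the luciferase reporter signal at the single screening dose is 50% or more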
HIF act = HIF pathway transcriptional activators, primary screen, cell-based, U2OS HRE-luciferase, luminescence | hit rate 0.32% among 300,000 | AID 1910, 2009 | U2OS HRE-luciferase reporter; normalized: DMSO 0%, desferrioxamine 100% | activation, % at 7.5 µM (by protocol);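 active = mean activation of at least 10% of the iron chelator positive control signal, with at least half of replicates also reaching 10%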
NR2E3 ag-1 = inhibitors of NR2E3-RetCOR corepressor binding, primary screen, NR2E3 agonist project, biochemical, TR-FRET, GST-NR2E3, biotin-RetCOR | Photoreceptor-specific nuclear receptor (Homo sapiens), Q9Y5X4 | 1536-well | inhibition of corepressor binding, % at 4.78 µM | hit rate 0.12% among 320,000 | AID 2300, 2010;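 active = percent inhibition above the cutoff of mean plus 3 SD of all tested compounds, set per screening campaign, cut at about 20% in these data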
Target sequence (Q9Y5X4 whole entry, looked up): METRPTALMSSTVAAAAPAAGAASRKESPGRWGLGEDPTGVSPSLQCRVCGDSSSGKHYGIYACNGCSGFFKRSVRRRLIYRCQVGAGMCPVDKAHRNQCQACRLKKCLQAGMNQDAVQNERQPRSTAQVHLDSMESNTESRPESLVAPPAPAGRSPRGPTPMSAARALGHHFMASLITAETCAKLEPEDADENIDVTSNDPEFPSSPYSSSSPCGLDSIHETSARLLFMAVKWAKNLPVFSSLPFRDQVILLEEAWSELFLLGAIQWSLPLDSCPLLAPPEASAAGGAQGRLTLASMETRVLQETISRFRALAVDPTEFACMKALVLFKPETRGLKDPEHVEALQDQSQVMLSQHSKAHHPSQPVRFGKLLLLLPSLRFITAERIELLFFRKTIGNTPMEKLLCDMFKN
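system = GST-tagged NR2E3 plus biotinylated RetCOR corepressor | input = 1.35 nM GST-NR2E3 | also added = 7 nM biotin-RetCOR | schedule = 5 h incubation at 4 °C | measured by = TR-FRET with europium anti-GST and streptavidin-D2, 340 nm excitation | read-out = percent loss of FRET ratio relative to control wells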
NR2E3 ag-2 = NR2E3 agonists in two-hybrid cells, primary screen, cell-based, luminescence, CHO-S, Gal4-NCOR/VP16-NR2E3 | Photoreceptor-specific nuclear receptor (Homo sapiens), Q9Y5X4 | luciferase | inhibition of corepressor binding, % at 3.98 µM | hit rate 0.35% among 360,000 | AID 602229, 2012;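 active = inhibition above the mean of all tested compounds plus 3 SD, cut at about 70% in these data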;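 also: higher means lower luciferase signal from less NR2E3 corepressor binding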
EBV LMP1 NFkB = EBV LMP1-driven NF-kappaB luciferase reporter inhibitors, primary screen, cell-based, luminescence, single point | AID 504558, 2011 | hit rate 0.69% among 350,000 | inhibition, % at 12.5 µM | LMP1-induced NF-kappaB luciferase reporter cells; in the data active = inhibition above about 41%
NR2E3 ag conf = NR2E3 agonist confirmation in cells, cell-based, luminescence, CHO-S two-hybrid | inhibition, % at 3.98 µM | hit rate 51% among 2,300 | shares compounds with NR2E3 ag-2 | AID 624378, 2012 | CHO-S mammalian two-hybrid NR2E3-NCOR, luciferase luminescence;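 active = average inhibition above a cutoff equal to the mean inhibition of all tested compounds plus one SD, cut at about 70% in these data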
GAL4-VP16 luc = GAL4-VP16 reporter modulators, confirmation, counter-screen for NR2E3 agonist project, cell-based, luminescence, CHO-S, high throughput; AID 624379, 2012; CHO-S GAL4-VP16 luciferase reporter; shares compounds with NR2E3 ag-2; hit rate 29% among 2,300; inhibition, % at 3.98 µM;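 active = mean inhibition above a cutoff equal to the average over all tested compounds plus one standard deviation, cut at about 70% in these data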;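 also: luciferase from a UAS reporter driven by GAL4-VP16 transactivation; higher means less reporter light so more repression of VP16 activity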
Each line names hits and unclear results; the compound was inactive in the other large screens (follow-up assays come after a bar, where shown).

CCOc1ccc(-c2nc(CSCC(=O)NCCCN3CCCC3=O)c(C)o2)cc1	none | NR2E3 ag conf inactive | GAL4-VP16 luc inactive
Cn1c2ccccc2c(=O)c2ccc(C#CC3(O)CCCCC3)cc21	TROY NFkB inh 91 | NR2E3 ag conf inactive | GAL4-VP16 luc inactive
O=C(Cc1ccc(Cl)cc1)NCCc1c[nH]c2ccccc12	none
Cc1cc(N/N=C/c2cccc(Cl)c2)nc(NCc2ccccc2)n1	none
N#CC1=C(N)SC(N)=C(C#N)C1CCc1ccccc1	none
Cc1cc(C)c(C(=O)CC(=O)c2ccccc2Cl)c(O)c1	none
CC(=O)N/N=C(/C)c1ccc(NC(=O)c2csc(C)c2C)cc1	none
N#CC(C(=O)Nc1ccccc1)=C1Nc2ccccc2N1	none
O=C(c1cc(COc2ccc3ncccc3c2)on1)N1CCC[C@H]1CO	NR2E3 ag-2 81 | NR2E3 ag conf inactive | GAL4-VP16 luc inactive
CSc1ccc(-c2nc(CSCC(=O)NC3CC3)c(C)o2)cc1	NR2E3 ag-2 100 | NR2E3 ag conf 85 | GAL4-VP16 luc 84
Cn1c(=S)c2[nH]c(SCC3CCCO3)nc2n(C)c1=O (stereo not drawn)	none (no result: HIF act, NR2E3 ag-1) | NR2E3 ag conf inactive | GAL4-VP16 luc inactive
CCC(=O)Nc1cc2nn(-c3ccc(C)cc3)nc2cc1C	TROY NFkB inh 90, EBV LMP1 NFkB 63 | NR2E3 ag conf inactive | GAL4-VP16 luc inactive
N=C1SC(c2ccccc2)C(=O)N1c1ncc(Cc2ccccc2Cl)s1 (stereo not drawn)	none | NR2E3 ag conf inactive | GAL4-VP16 luc inactive
Cc1ccc2[nH]c(CNC(=O)c3ccc(F)cc3)cc2c1	none
O=C(Nc1ccc(NS(=O)(=O)c2ccccc2)c(Cl)c1)c1ccccc1	none (no result: HIF act, NR2E3 ag-1)
Cc1ccc(CC(=O)Nc2ccncc2)cc1	none | NR2E3 ag conf inactive | GAL4-VP16 luc inactive
Cc1ccc(S(=O)(=O)Nc2ccc3nc(C)sc3c2)c(C)c1	none (no result: HIF act) | NR2E3 ag conf 72 | GAL4-VP16 luc inactive
COc1ccc(Cl)cc1Cn1c(C)c(C(=O)NCc2ccc(F)cc2)sc1=O	none (no result: HIF act, NR2E3 ag-1, EBV LMP1 NFkB) | NR2E3 ag conf inactive | GAL4-VP16 luc inactive
c1csc(CNc2ncnc3ccc(-c4ccc5c(c4)OCO5)cc23)c1	none (no result: HIF act)
CC(=O)Oc1c(I)cc(I)cc1C(=O)Nc1ccc(Cl)cc1	TROY NFkB inh 52, NR2E3 ag-2 106 | NR2E3 ag conf 99 | GAL4-VP16 luc 87
CCn1ncc(/C=C/C(=O)Nc2c(C)nn(Cc3ccc(Cl)cc3Cl)c2C)c1C	none | NR2E3 ag conf inactive | GAL4-VP16 luc inactive
CN(C)S(=O)(=O)c1cccc(CSCc2cccc(S(=O)(=O)N(C)C)c2)c1	NR2E3 ag-2 88 | NR2E3 ag conf 94 | GAL4-VP16 luc 81
NNC(=O)c1cnn(Cc2ccccc2)c1N	none | NR2E3 ag conf inactive | GAL4-VP16 luc inactive
COc1ccc(Nc2nc(N3CCCC3)c3ccccc3n2)cc1	none | NR2E3 ag conf inactive | GAL4-VP16 luc inactive
Cn1c(=O)c(C(=O)NC2CCCCCC2)c(O)c2ccccc21	none (no result: NR2E3 ag-1)
COc1ccc(Cl)cc1C(=O)NNC(=O)c1ccc(F)c(S(=O)(=O)N2CCOCC2)c1	none (no result: HIF act, NR2E3 ag-1)
Clc1ccc2c(NCc3ccco3)ncnc2c1	none | NR2E3 ag conf inactive | GAL4-VP16 luc inactive
COc1cccc(CNc2nc(NCc3ccccc3)nc3ccsc23)c1	none (no result: HIF act, NR2E3 ag-1, EBV LMP1 NFkB) | NR2E3 ag conf inactive | GAL4-VP16 luc inactive
Cn1nc(C(C)(C)C)cc1C(=O)NCc1ccc2c(c1)OCO2	NR2E3 ag-2 105 | NR2E3 ag conf 95 | GAL4-VP16 luc 79
O=S(=O)(c1cc(F)ccc1F)N1CCN(c2ccccn2)CC1	none
Cc1nc2ccc(NS(=O)(=O)c3cccc([N+](=O)[O-])c3)cc2s1	none (no result: HIF act, NR2E3 ag-1) | NR2E3 ag conf 85 | GAL4-VP16 luc 72
CCCN1CCc2c(sc3nc(SC)n(-c4ccccc4)c(=O)c23)C1	none
O=C(/C(=C/O)N=Nc1cccc(C(F)(F)F)c1)c1ccccc1	none
Cc1ccccc1C(=O)Oc1cccc(Nc2ncnc3ccccc23)c1	TROY NFkB inh 51, NR2E3 ag-2 72 | NR2E3 ag conf inactive | GAL4-VP16 luc inactive
O=C(Nc1ccc(OC(F)(F)F)cc1)Nc1cccc([N+](=O)[O-])c1	NR2E3 ag-2 94 | NR2E3 ag conf 99 | GAL4-VP16 luc 88
CCC(C)c1ccccc1NC(=O)C(C)Sc1n[nH]c(N)n1 (stereo not drawn)	none (no result: HIF act)
N#CCc1ccc(NC(=O)/C=C/c2ccc([N+](=O)[O-])o2)cc1	none (no result: NR2E3 ag-1) | NR2E3 ag conf inactive | GAL4-VP16 luc inactive
Cc1cc(=O)oc2cc(Oc3ncccc3[N+](=O)[O-])ccc12	none
O=C(OCCc1cc2ccccc2c(=O)o1)c1ccco1	none (no result: HIF act)
CC1(C(=O)O)CCCN(C(=O)C2(c3ccc(Cl)cc3)CCCC2)C1 (stereo not drawn)	none (no result: HIF act, NR2E3 ag-1, EBV LMP1 NFkB)
O=C(NC(=C(Cl)Cl)S(=O)(=O)c1ccc(Cl)cc1)c1ccccc1	none | NR2E3 ag conf inactive | GAL4-VP16 luc inactive
Cc1cc(N2CCN(C/C=C/c3ccccc3)CC2)n2ncnc2n1	none (no result: HIF act) | NR2E3 ag conf inactive | GAL4-VP16 luc inactive
CN(C)S(=O)(=O)N1CCC(Oc2cccc(C(=O)NC3CCCCC3)c2)CC1	none | NR2E3 ag conf inactive | GAL4-VP16 luc inactive
CCOc1ccc(NC(=O)CN(C)C(=O)c2sccc2-c2ccccc2)cc1OCC	none (no result: HIF act, NR2E3 ag-1)
COC(C(=O)C(O)C(C)O)C1Cc2cc3cc(OC4CC(OC5CC(O)C(O)C(C)O5)C(O)C(C)O4)c(C)c(O)c3c(O)c2C(=O)C1OC1CC(OC2CC(OC3CC(O)C(OC)C(C)O3)C(O)C(C)O2)C(O)C(C)O1 (stereo not drawn)	NR2E3 ag-2 96, EBV LMP1 NFkB 80 (no result: HIF act, NR2E3 ag-1) | NR2E3 ag conf 93 | GAL4-VP16 luc 75
O=C(Nc1cccnc1)c1ccc(Cl)c(S(=O)(=O)N2CCCCC2)c1	none
C=CCN1CCN(C(=O)c2oc3ccccc3c2C)CC1	none
